Laboratory results from ChEMBL document CHEMBL4725343, “Medicinal Chemistry Optimization of a Diaminopurine Chemotype: Toward a Lead for Trypanosoma brucei Inhibitors” (J Med Chem, 2020).
Blank lines part the entries; values can stand above or below the molecule they belong to.

Assays:
[1] = Distribution coefficient between octanol and aqueous buffer, logD of the compound in pH 7.4 buffer by UPLC-MS-based shake flask method; type: physicochemical; conditions: octanol/water
[2] = Tmax in ABT-treated NMRI mouse at 30 mg/kg, ip measured up to 6 hrs on day 1 by LC-MS/MS analysis; type: ADME, organism-based; conditions: in vivo, dose 30 mg/kg/day
Outline: (§1)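 Female NMRI mice, infected with STIB795 or uninfected, pretreated with ABT 50 mg/kg po 1 h before 30 mg/kg ip. Vehicle 4% DMSO, 20% Captisol. Tail blood taken at 0.5, 2, 4 and 6 h on day 1 and diluted with water. Liquid–liquid extraction with nifedipine internal standard, then LC-MS/MS.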

[3] = AUC(0 to t) in ABT-treated NMRI mouse at 30 mg/kg, ip measured up to 6 hrs on day 1 by LC-MS/MS analysis; type: ADME, organism-based; design: route intraperitoneal, dose 30 mg/kg/day, time <=6; conditions: in vivo
Outline: (§2)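 Uninfected female NMRI mice (n=3), oral 1-aminobenzotriazole 50 mg/kg/day 1 h before each ip dose of 30 mg/kg/day (0.2 mL; vehicle 4% DMSO, 20% Captisol). Blood sampled at 0.5, 2, 4 and 6 h on day 1. Samples processed by liquid–liquid extraction with nifedipine internal standard, then LC-MS/MS.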

[4] = Tmax in ABT-treated NMRI mouse infected with Trypanosoma brucei brucei STIB795 at 30 mg/kg, ip measured up to 6 hrs on day 1 by LC-MS/MS analysis; type: ADME, organism-based; conditions: in vivo, dose 30 mg/kg/day; outline: as §1
[5] = AUC in NMRI mouse at 10 mg/kg, ip measured up to 6 hrs on day 1 by LC-MS/MS analysis; type: ADME, organism-based; design: route intraperitoneal, dose 10 mg/kg; conditions: in vivo
Outline: (§3)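 Female NMRI mice, uninfected, single ip dose 10 mg/kg at 10 mL/kg in 1% DMSO/99% of 20% (w/v) SBEβ-CD (Captisol) in water. Tail-vein blood into K2EDTA at 0.0833, 0.25, 0.5, 1, 2, 4, 6, 8 and 24 h. Blood diluted 1:1 in water, liquid–liquid extraction with nifedipine internal standard, LC-MS/MS.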

[6] = Cmax in ABT-treated NMRI mouse at 30 mg/kg, ip measured up to 6 hrs on day 1 by LC-MS/MS analysis; type: ADME, organism-based; design: route intraperitoneal, dose 30 mg/kg/day, time <=6; conditions: in vivo
Outline: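 Female NMRI mice, uninfected (n=3), were given ABT 50 mg/kg/day 1 h before each ip dose of 30 mg/kg/day, in a vehicle of 4% DMSO and 20% Captisol, as a 0.2 mL injection. Blood was sampled at 0.5, 2, 4 and 6 h on day 1. Samples underwent liquid–liquid extraction with nifedipine as internal standard, followed by LC-MS/MS.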

[7] = Apparent permeability across basolateral to apical side in human Caco2 cells after 2 hrs; type: ADME, cell-based; conditions: caco-2, 2 h
[8] = AUC (0 to t) in NMRI mouse at 10 mg/kg, ip measured up to 6 hrs on day 1 by LC-MS/MS analysis; type: ADME, organism-based; design: route intraperitoneal, dose 10 mg/kg; conditions: in vivo; outline: as §3
[9] = Apparent permeability across basolateral to apical side in human Caco2 cells assessed as drug recovery after 2 hrs; type: ADME, cell-based; conditions: caco-2, 2 h
[10] = Cmax in NMRI mouse at 10 mg/kg, ip measured up to […]rs on day 1 by LC-MS/MS analysis; type: ADME, organism-based; design: route intraperitoneal, dose 10 mg/kg; conditions: in vivo
Outline: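 Female NMRI mice, uninfected (n=3), received a single ip dose of 10 mg/kg at 10 mL/kg, in 1% DMSO/99% of 20% (w/v) SBEβ-CD in water. Tail-vein blood was collected into K2EDTA at 0.0833 to 24 h and diluted with an equal volume of water. Samples underwent liquid–liquid extraction with nifedipine as internal standard, followed by LC-MS/MS.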

[11] = AUC in ABT-treated NMRI mouse infected with Trypanosoma brucei brucei STIB795 at 30 mg/kg, ip measured up to 6 hrs on day 1 by LC-MS/MS analysis; type: ADME, organism-based; design: route intraperitoneal, dose 30 mg/kg/day, time <=6; conditions: in vivo
Outline: (§4)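 Female NMRI mice infected ip with 10^4 bloodstream T. b. brucei STIB795 in TDB glucose. Dosing began day 3 after infection with parasitemia confirmed (n=3): oral ABT 50 mg/kg 1 h before ip 30 mg/kg (0.2 mL; 4% DMSO, 20% Captisol). Blood taken at 0.5, 2, 4, 6 h on day 1, extracted with nifedipine internal standard, LC-MS/MS.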

[12] = AUC(0 to t) in ABT-treated NMRI mouse infected with Trypanosoma brucei brucei STIB795 at 30 mg/kg, ip measured up to 6 hrs on day 1 by LC-MS/MS analysis; type: ADME, organism-based; design: route intraperitoneal, dose 30 mg/kg/day, time <=6; conditions: in vivo; outline: as §4
[13] = Tmax in NMRI mouse at 10 mg/kg, ip measured up to 6 hrs on day 1 by LC-MS/MS analysis; type: ADME, organism-based; conditions: in vivo
Outline: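 Uninfected female NMRI mice given 10 mg/kg ip at 10 mL/kg in 1% DMSO/99% of 20% (w/v) SBEβ-CD in water, n=3. Tail-vein blood collected into K2EDTA at 0.0833–24 h and diluted 1:1 with water. Extracted with internal standard nifedipine and quantified by LC-MS/MS.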

[14] = Apparent permeability across apical to basolateral side in human Caco2 cells after 2 hrs; type: ADME, cell-based; conditions: caco-2, 2 h
[15] = AUC in ABT-treated NMRI mouse at 30 mg/kg, ip measured up to 6 hrs on day 1 by LC-MS/MS analysis; type: ADME, organism-based; design: route intraperitoneal, dose 30 mg/kg/day, time <=6; conditions: in vivo; outline: as §2
[16] = Apparent permeability across apical to basolateral side in human Caco2 cells assessed as drug recovery after 2 hrs; type: ADME, cell-based; conditions: caco-2, 2 h
[17] = Cmax in ABT-treated NMRI mouse infected with Trypanosoma brucei brucei STIB795 at 30 mg/kg, ip measured up to 6 hrs on day 1 by LC-MS/MS analysis; type: ADME, organism-based; design: route intraperitoneal, dose 30 mg/kg/day, time <=6; conditions: in vivo
Outline: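 Female NMRI mice were infected ip with 10^4 bloodstream-form T. b. brucei STIB795. From day 3 they received ABT 50 mg/kg/day 1 h before ip dosing at 30 mg/kg/day (n=3), in a vehicle of 4% DMSO and 20% Captisol, for 5 days. Blood was sampled at 0.5, 2, 4 and 6 h on day 1. Quantitation was by LC-MS/MS after liquid–liquid extraction with nifedipine as internal standard.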

logD [1]: 3.1
Compound: FC(F)(F)CNc1nc(Nc2ccsc2)nc2[nH]cnc12

Compound: Cn1nccc1Nc1nc(NCC(F)(F)F)c2nc[nH]c2n1
Tmax [2]: 30 min
AUCt [3]: 51799 ng·h/mL
Tmax [4]: 30 min
AUC [5]: 5350 ng·h/mL
Cmax [6]: 15767 ng/mL
Papp [7]: 44 10^-6 cm/s
AUCt [8]: 5340 ng·h/mL
Drug recovery [9]: 102%
logD [1]: 1.9
Cmax [10]: 11.8 µM
AUC [11]: 83443 ng·h/mL
AUCt [12]: 77666 ng·h/mL
Tmax [13]: 15 min
Papp [14]: 5.8 10^-6 cm/s
AUC [15]: 52521 ng·h/mL
Drug recovery [16]: 87%
Cmax [17]: 17267 ng/mL
